These results are taken from ChEMBL document CHEMBL4715860 (J Med Chem, 2020).

Activity calls are given as the source filed them. No cut-off for these calls is given here.

Data set [1] in a line: Elimination half life in C57BL/6J mouse brain at 25 mg/kg, po administered as single dose by mass spectrometry based UHPLC analysis. Type of data set: ADME, organism-based. The note with it: read-out: beta t1/2 (converted). The gist of the method:
(§1)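 One oral dose of 25 mg/kg to female C57BL/6J mice. Plasma and brain concentrations followed over time, n = 3 per time point (mean).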

Data set [2] can be described thus: Cmax in C57BL/6J mouse brain at 10 mg/kg, po administered as single dose by mass spectrometry based UHPLC analysis. The arrangement: route oral, dose 10 mg/kg. Type of data set: ADME, organism-based. The gist of the method:
(§2)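 Female C57BL/6J mice, one oral dose of 10 mg/kg in 20% Captisol; plasma and brain levels over time, n = 3 per time point (mean).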

Data set [3] is described as follows: AUC (0 to 8 hrs) in C57BL/6J mouse brain at 10 mg/kg, po administered as single dose by mass spectrometry based UHPLC analysis. Type of data set: ADME, organism-based. The arrangement: time < 8 hr, route oral, dose 10 mg/kg. The gist of the method:
as §2

Data set [4] deals with Mus musculus. Kind of data set: Protection against Tsc1-GFAP knockout induced mortality in Balb/c mouse assessed as increase in survival rate at 50 mg/kg, po administered twice daily. Type of data set: functional, organism-based. The gist of the method: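 Tsc1GFAPCKO mice (conditional Tsc1 inactivation mainly in glia) dosed orally starting at P21, at 10 mg/kg or 50 mg/kg bid (n = 10 and 7). Survival recorded to P90, with censoring at P90. Compared with vehicle and everolimus by log-rank test.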

A short description of data set [5]: Toxicity in Tsc1-GFAP knockout Balb/c mouse assessed as change in body weight at 50 mg/kg, po bid. It is filed as organism-based. The settings on record: in vivo. The gist of the method: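 Tsc1GFAPCKO mice dosed orally from P21 at 10, 25, 50 mg/kg or 50 mg/kg bid. Body weight tracked during the survival study; mean ± SEM.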
The nature of data set [6]: Cmax in C57BL/6J mouse brain at 25 mg/kg, po administered as single dose by mass spectrometry based UHPLC analysis. Also on record: route oral, dose 25 mg/kg. It is filed as ADME, organism-based. The gist of the method: as §1
Data set [7] can be described thus: Clearance in C57BL/6J mouse plasma at 25 mg/kg, po administered as single dose by mass spectrometry based UHPLC analysis. It is filed as ADME, organism-based. The gist of the method: as §1
Data set [8] can be described thus: Toxicity in Tsc1-GFAP knockout Balb/c mouse assessed as change in body weight at 10 to 50 mg/kg, po administered as single dose. It is filed as organism-based. The settings on record: in vivo, dose 10-50 mg/kg.
Data set [9] is described as follows: AUC (0 to 8 hrs) in male Sprague-Dawley rat brain at 5 mg/kg, po. Type of data set: ADME, organism-based. The settings on record: in vivo. Also on record: time < 8 hr, route oral, dose 5 mg/kg. The gist of the method: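 Male Sprague Dawley rats, single oral dose of 5 mg/kg. Plasma and brain concentrations measured over 8 h, n = 3, mean ± SEM; AUC0−8 computed from the time course.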

Data set [10] relates to Mus musculus. Briefly: Protection against Tsc1-GFAP knockout induced mortality in Balb/c mouse assessed as increase in survival rate administered orally twice a day measured post last dose. Type of data set: functional, organism-based. The gist of the method:
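Tsc1GFAPCKO mice (Tsc1 conditionally inactivated mainly in glia). Oral dosing from P21 at 10, 25, 50 mg/kg qd or 50 mg/kg bid, n = 7–10 per group. Controls were vehicle and a comparator at 10 mg/kg. Body weight tracked. Survival followed from P21 to death or censoring at P90, compared by log-rank test.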

The nature of data set [11]: Cmax in C57BL/6J mouse brain at 10 mg/kg, po administered once a day for 4 consecutive days by mass spectrometry based UHPLC analysis. It is filed as ADME, organism-based. The arrangement: route oral, dose 10 mg/kg, time 4 day. The gist of the method:
(§3)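 Female C57BL/6J mice given 10 mg/kg p.o. in 20% Captisol once daily for 4 consecutive days. Plasma and brain sampled after the final dose on day 4, n = 3 per time point.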

A short description of data set [12]: AUC (0 to 8 hrs) in C57BL/6J mouse plasma at 25 mg/kg, po administered as single dose by mass spectrometry based UHPLC analysis. It is filed as ADME, organism-based. Also on record: time < 8 hr, route oral, dose 25 mg/kg. The gist of the method: as §1
The nature of data set [13]: Cmax in C57BL/6J mouse plasma at 10 mg/kg, po administered as single dose by mass spectrometry based UHPLC analysis. It is filed as ADME, organism-based. Also on record: route oral, dose 10 mg/kg. The gist of the method: as §2
The nature of data set [14]: Tmax in C57BL/6J mouse brain at 25 mg/kg, po administered as single dose by mass spectrometry based UHPLC analysis. It is filed as ADME, organism-based. The gist of the method:
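Female C57BL/6J mice given a single oral dose of 25 mg/kg. Plasma and brain levels followed over time (n = 3 per time point, mean). Tmax is the time of maximal concentration.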

The subject of data set [15] is Mus musculus. Kind of data set: In vivo inhibition of mTORC1 signalling in C57BL/6J mouse brain assessed as reduction in RPS6 phosphorylation at S235/236 residue at 25 mg/kg, po incubated for 30 mins by Western blot analysis. It is filed as functional, organism-based. The gist of the method: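 Female C57BL/6J mice dosed at 25 mg/kg p.o.; cortex collected 30 min later and lysed. Equal protein run on SDS-PAGE and western blotted for pS6(Ser235/236), pPKB(Ser473) and α-tubulin, detected by HRP secondary antibodies and ECL. Signal expressed as % of control cortex, n = 3, mean ± SEM, unpaired t-test.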

A further data set relates to Rattus norvegicus. Kind of data set: In vivo inhibition of PI3Kalpha Sprague-Dawley rat assessed as increase in plasma glucose concentration at 5 mg/kg, po measured after 8 hrs by glucoseoxidase-peroxide coupled colorimetric assay. It is filed as functional, organism-based. The gist of the method:
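Male Sprague Dawley rats dosed orally at 5 mg/kg; plasma insulin and glucose followed over time against vehicle, n = 3, mean ± SEM.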

Data set [16] in a line: Intrinsic clearance in Beagle dog hepatocytes assessed per million cells at 5 uM incubated for 3 hrs by LC-MS analysis. Type of data set: ADME, cell-based, Canis lupus familiaris, Hepatocyte. The note with it: read-out: CLH. The gist of the method:
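Cryopreserved Beagle dog hepatocytes in suspension with compound at 5 μM (final, from 10 mM DMSO stock). Sampled at 0, 15, 60, 90 and 180 min, ACN-precipitated and analysed by LC-MS. Duplicates; 7-ethoxycoumarin as positive control, hepatocyte-free medium as negative control. CLint given per 10^6 cells, mean ± SEM (n = 2).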

A short description of data set [17]: Clearance in C57BL/6J mouse plasma at 10 mg/kg, po administered once a day for 4 consecutive days by mass spectrometry based UHPLC analysis. Type of data set: ADME, organism-based. The settings on record: time 4 day. The gist of the method:
as §3

The next data set has as its system P-glycoprotein. Kind of data set: Substrate activity at human P-glycoprotein stably expressed in MDCK cells assessed as efflux ratio at 1 uM measured after 5 to 20 mins by UPLC-MS/MS analysis. Type of data set: ADME, cell-based. The settings on record: MDCK-MDR1, time 5-20 min. The gist of the method: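 CRISPR canine-MDR1-knockout MDCKII cells stably expressing human MDR1, with the knockout parent line as control. Cells grown 5 days on TransWell filters and preincubated in HBSS 30 min at 37 °C. Compound at 1 μM added apical or basolateral. Receiver sampled at 5, 10 and 20 min; UPLC-MS/MS.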

For `C[C@@H]1COCCN1c1nc(-c2cnc(N)cc2C(F)F)nc(N2[C@H](C)COC[C@@H]2C)n1`, the half-life in data set [1] was 144 min. Besides, the Cmax in data set [2] is 1420 ng/mL; in [6] it was 3340 ng/mL; in data set [11], 1320 ng/mL; in [13], 1100 ng/mL. In addition, the AUC(0-t) at 8 h stood at 4650 ng·h/mL in [3] and 10300 ng·h/mL in [12]. Moreover, the outcome with Mus musculus [4] was Active. The results for the Activity result (in data set [5]; in data set [8]; with Mus musculus [10]) were “Non-Toxic”, “Non-Toxic” and “Dose-dependent effect”, respectively. Moreover, the figures for the CL/F in [7] and in data set [17] were 40.5 mL/min/kg and 64.9 mL/min/kg, respectively. Besides, the AUC in data set [9] stood at 3689 ng·h/g. The Tmax in [14] worked out at 30 min. Also, in the data set on Mus musculus [15], the inhibition result is “Active”. In the data set with Rattus norvegicus, the inhibition entry was “inactive”. Further, the hepatocyte CLint at 5 µM in data set [16] is 1.8 µL/min/1e6 cells.
On to `C[C@@H]1COCCN1c1nc(-c2cnc(N)cc2C(F)F)nc(N2CCOCC2(C)C)n1`, for which, in the data set with P-glycoprotein, the efflux ratio at 1 µM was found to be 1.5.
